Source: ChEMBL document CHEMBL1154352, “Toll-like receptor 7 selective synthetic oligoribonucleotide agonists: synthesis and structure-activity relationship studies” (J Med Chem, 2009)

How the values were obtained:
Assay type in all cases: functional, cell-based
[1] = test system: PBMC; test: Immunomodulatory activity in human PBMC assessed as induction of IL12 after 24 hrs
How it was run: (§1)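 Human PBMCs plated at 5 × 10^6 cells/mL; compounds dissolved in PBS added at various concentrations, 37 °C for 24 h. Supernatant cytokines/chemokines quantified with human Luminex multiplex kit.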

[2] = test system: PBMC; test: Immunomodulatory activity in human PBMC assessed as induction of IP10 after 24 hrs; how it was run: as §1
[3] = test system: PBMC; test: Immunomodulatory activity in human PBMC assessed as induction of MIP1beta after 24 hrs; how it was run: as §1
[4] = test system: PBMC; test: Immunomodulatory activity in human PBMC assessed as induction of TNFalpha after 24 hrs; how it was run: as §1
[5] = test system: PBMC; test: Immunomodulatory activity in human PBMC assessed as induction of MIP1alpha after 24 hrs; how it was run: as §1
[6] = test system: PBMC; test: Immunomodulatory activity in human PBMC assessed as induction of MCP1 after 24 hrs; how it was run: as §1
[7] = test system: PBMC; test: Immunomodulatory activity in human PBMC assessed as induction of IL10 after 24 hrs; how it was run: as §1
[8] = test system: PBMC; test: Immunomodulatory activity in human PBMC assessed as induction of IL1-beta after 24 hrs; how it was run: as §1
[9] = test system: PBMC; test: Immunomodulatory activity in human PBMC assessed as induction of IFNalpha after 24 hrs; how it was run: as §1

Measured: Activity

Nc1ccn([C@@H]2O[C@H](COP(=O)(S)O[C@H]3[C@@H](O)[C@H](n4cnc5c(N)ncnc54)O[C@@H]3COP(=O)(S)O[C@H]3[C@@H](O)[C@H](n4ccc5c(=O)[nH]c(N)nc54)O[C@@H]3COP(=O)(S)O[C@H]3[C@@H](O)[C@H](n4ccc(=O)[nH]c4=O)O[C@@H]3COP(=O)(S)O[C@H]3[C@@H](O)[C@H](n4ccc(=O)[nH]c4=O)O[C@@H]3COP(=O)(S)O[C@H]3[C@@H](O)[C@H](n4cnc5c(N)ncnc54)O[C@@H]3COP(=O)(S)O[C@H]3[C@@H](O)[C@H](n4cnc5c(N)ncnc54)O[C@@H]3CO)[C@@H](OP(=O)(S)OC[C@H]3O[C@@H](n4ccc5c(=O)[nH]c(N)nc54)[C@H](O)[C@@H]3OP(=O)(S)OC[C@H]3O[C@@H](n4ccc(N)nc4=O)[C@H](O)[C@@H]3OP(=O)(S)OC[C@H]3O[C@@H](n4ccc(=O)[nH]c4=O)[C@H](O)[C@@H]3OP(=O)(S)OC[C@H]3O[C@@H](n4ccc(=O)[nH]c4=O)[C@H](O)[C@@H]3OP(=O)(S)OCC(O)COP(=O)(S)O[C@H]3[C@@H](O)[C@H](n4ccc(=O)[nH]c4=O)O[C@@H]3COP(=O)(S)O[C@H]3[C@@H](O)[C@H](n4ccc(=O)[nH]c4=O)O[C@@H]3COP(=O)(S)O[C@H]3[C@@H](O)[C@H](n4ccc(N)nc4=O)O[C@@H]3COP(=O)(S)O[C@H]3[C@@H](O)[C@H](n4ccc5c(=O)[nH]c(N)nc54)O[C@@H]3COP(=O)(S)O[C@H]3[C@@H](O)[C@H](n4ccc(N)nc4=O)O[C@@H]3COP(=O)(S)O[C@H]3[C@@H](O)[C@H](n4cnc5c(N)ncnc54)O[C@@H]3COP(=O)(S)O[C@H]3[C@@H](O)[C@H](n4ccc5c(=O)[nH]c(N)nc54)O[C@@H]3COP(=O)(S)O[C@H]3[C@@H](O)[C@H](n4ccc(=O)[nH]c4=O)O[C@@H]3COP(=O)(S)O[C@H]3[C@@H](O)[C@H](n4ccc(=O)[nH]c4=O)O[C@@H]3COP(=O)(S)O[C@H]3[C@@H](O)[C@H](n4cnc5c(N)ncnc54)O[C@@H]3COP(=O)(S)O[C@H]3[C@@H](O)[C@H](n4cnc5c(N)ncnc54)O[C@@H]3CO)[C@H]2O)c(=O)n1 (some centres not stated)
active: [1] Dose-dependent effect | [2] Dose-dependent effect | [3] Dose-dependent effect | [4] Dose-dependent effect | [5] Dose-dependent effect | [6] Dose-dependent effect | [7] Dose-dependent effect | [8] Dose-dependent effect | [9] Dose-dependent effect

Nc1ccn([C@@H]2O[C@H](COP(=O)(S)O[C@H]3[C@@H](O)[C@H](n4cnc5c(N)ncnc54)O[C@@H]3COP(=O)(S)O[C@H]3[C@@H](O)[C@H](n4ccc5c(=O)[nH]c(N)nc54)O[C@@H]3COP(=O)(S)O[C@H]3[C@@H](O)[C@H](n4ccc(=O)[nH]c4=O)O[C@@H]3COP(=O)(S)O[C@H]3[C@@H](O)[C@H](n4ccc5c(=O)[nH]c(N)nc54)O[C@@H]3COP(=O)(S)O[C@H]3[C@@H](O)[C@H](n4cnc5c(N)ncnc54)O[C@@H]3COP(=O)(S)O[C@H]3[C@@H](O)[C@H](n4cnc5c(N)ncnc54)O[C@@H]3CO)[C@@H](OP(=O)(S)OC[C@H]3O[C@@H](n4ccc5c(=O)[nH]c(N)nc54)[C@H](O)[C@@H]3OP(=O)(S)OC[C@H]3O[C@@H](n4ccc(N)nc4=O)[C@H](O)[C@@H]3OP(=O)(S)OC[C@H]3O[C@@H](n4ccc(=O)[nH]c4=O)[C@H](O)[C@@H]3OP(=O)(S)OC[C@H]3O[C@@H](n4ccc(=O)[nH]c4=O)[C@H](O)[C@@H]3OP(=O)(S)OCC(O)COP(=O)(S)O[C@H]3[C@@H](O)[C@H](n4ccc(=O)[nH]c4=O)O[C@@H]3COP(=O)(S)O[C@H]3[C@@H](O)[C@H](n4ccc(=O)[nH]c4=O)O[C@@H]3COP(=O)(S)O[C@H]3[C@@H](O)[C@H](n4ccc(N)nc4=O)O[C@@H]3COP(=O)(S)O[C@H]3[C@@H](O)[C@H](n4ccc5c(=O)[nH]c(N)nc54)O[C@@H]3COP(=O)(S)O[C@H]3[C@@H](O)[C@H](n4ccc(N)nc4=O)O[C@@H]3COP(=O)(S)O[C@H]3[C@@H](O)[C@H](n4cnc5c(N)ncnc54)O[C@@H]3COP(=O)(S)O[C@H]3[C@@H](O)[C@H](n4ccc5c(=O)[nH]c(N)nc54)O[C@@H]3COP(=O)(S)O[C@H]3[C@@H](O)[C@H](n4ccc(=O)[nH]c4=O)O[C@@H]3COP(=O)(S)O[C@H]3[C@@H](O)[C@H](n4ccc5c(=O)[nH]c(N)nc54)O[C@@H]3COP(=O)(S)O[C@H]3[C@@H](O)[C@H](n4cnc5c(N)ncnc54)O[C@@H]3COP(=O)(S)O[C@H]3[C@@H](O)[C@H](n4cnc5c(N)ncnc54)O[C@@H]3CO)[C@H]2O)c(=O)n1 (some centres not stated)
active: [1] Dose-dependent effect | [2] Dose-dependent effect | [3] Dose-dependent effect | [4] Dose-dependent effect | [5] Dose-dependent effect | [6] Dose-dependent effect | [7] Dose-dependent effect | [8] Dose-dependent effect | [9] Dose-dependent effect

Nc1ccn([C@@H]2O[C@H](COP(=O)(S)O[C@H]3[C@@H](O)[C@H](n4cnc5c(N)ncnc54)O[C@@H]3COP(=O)(S)O[C@H]3[C@@H](O)[C@H](n4cnc5c(N)ncnc54)O[C@@H]3CO)[C@@H](OP(=O)(S)OC[C@H]3O[C@@H](n4ccc(=O)[nH]c4=O)[C@H](O)[C@@H]3OP(=O)(S)OC[C@H]3O[C@@H](n4ccc5c(=O)[nH]c(N)nc54)[C@H](O)[C@@H]3OP(=O)(S)OC[C@H]3O[C@@H](n4cnc5c(N)ncnc54)[C@H](O)[C@@H]3OP(=O)(S)OC[C@H]3O[C@@H](n4ccc(N)nc4=O)[C@H](O)[C@@H]3OP(=O)(S)OC[C@H]3O[C@@H](n4ccc5c(=O)[nH]c(N)nc54)[C@H](O)[C@@H]3OP(=O)(S)OC[C@H]3O[C@@H](n4ccc(N)nc4=O)[C@H](O)[C@@H]3OP(=O)(S)OC[C@H]3O[C@@H](n4ccc(=O)[nH]c4=O)[C@H](O)[C@@H]3OP(=O)(S)OC[C@H]3O[C@@H](n4ccc(=O)[nH]c4=O)[C@H](O)[C@@H]3OP(=O)(S)OCC(O)COP(=O)(S)O[C@H]3[C@@H](O)[C@H](n4ccc(=O)[nH]c4=O)O[C@@H]3COP(=O)(S)O[C@H]3[C@@H](O)[C@H](n4ccc(=O)[nH]c4=O)O[C@@H]3COP(=O)(S)O[C@H]3[C@@H](O)[C@H](n4ccc(N)nc4=O)O[C@@H]3COP(=O)(S)O[C@H]3[C@@H](O)[C@H](n4ccc5c(=O)[nH]c(N)nc54)O[C@@H]3COP(=O)(S)O[C@H]3[C@@H](O)[C@H](n4ccc(N)nc4=O)O[C@@H]3COP(=O)(S)O[C@H]3[C@@H](O)[C@H](n4cnc5c(N)ncnc54)O[C@@H]3COP(=O)(S)O[C@H]3[C@@H](O)[C@H](n4ccc5c(=O)[nH]c(N)nc54)O[C@@H]3COP(=O)(S)O[C@H]3[C@@H](O)[C@H](n4ccc(=O)[nH]c4=O)O[C@@H]3COP(=O)(S)O[C@H]3[C@@H](O)[C@H](n4ccc(N)nc4=O)O[C@@H]3COP(=O)(S)O[C@H]3[C@@H](O)[C@H](n4cnc5c(N)ncnc54)O[C@@H]3COP(=O)(S)O[C@H]3[C@@H](O)[C@H](n4cnc5c(N)ncnc54)O[C@@H]3CO)[C@H]2O)c(=O)n1 (some centres not stated)
active: [1] Dose-dependent effect | [2] Dose-dependent effect | [3] Dose-dependent effect | [4] Dose-dependent effect | [5] Dose-dependent effect | [6] Dose-dependent effect | [7] Dose-dependent effect | [8] Dose-dependent effect | [9] Dose-dependent effect
